Active and inactive are the calls of the source. No cut-off for these calls is given here.

Data set [1] has as its system BV-2. Briefly: Antiinflammatory activity in Japanese encephalitis virus GP78 infected mouse BV2 cells assessed as decrease in virus-induced TNFalpha levels at 25 uM after 18 hrs by Western blot relative to control. In kind it is functional.
For data set [2], the system named is BV-2. Briefly: Antiinflammatory activity in Japanese encephalitis virus GP78 infected mouse BV2 cells assessed as decrease in virus-induced IL12 levels at 25 uM after 18 hrs by Western blot relative to control. In kind it is functional.
Data set [3] concerns BV-2. The experiment in a line: Antiinflammatory activity in Japanese encephalitis virus GP78 infected mouse BV2 cells assessed as decrease in virus-induced IL6 levels at 25 uM after 18 hrs by Western blot relative to control. In kind it is functional.
Data set [4] relates to Mus musculus. Briefly: Antiinflammatory activity in Japanese encephalitis virus GP78 infected BALB/c mouse assessed as increase in IkappaB-alpha levels at 25 mg/kg, ip twice daily after 8 to 9 days relative to control. More on the design: dose 25 mg/kg. The data set is classed as functional, organism-based. An outline of the steps:
(§1)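 BALB/c mice (4–5 weeks, either sex; 15 per group) received RA dissolved in PBS at 25 mg/kg i.p. twice daily. Dosing began one day after infection and continued until the first untreated infected mouse died. Brain protein (10 μg) was Western blotted with pNF-κB, IκB-α and Cox-2 antibodies (1:1,000), using β-tubulin as loading reference and HRP chemiluminescence detection. Groups were compared by one-way ANOVA with Bonferroni post hoc tests.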

For data set [5], the system named is Mus musculus. The experiment in a line: Toxicity in BALB/c mouse assessed as behavioral activity at 25 mg/kg, ip twice daily. More on the design: dose 25 mg/kg, route intraperitoneal. Conditions: in vivo. In kind it is organism-based. An outline of the steps: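 Uninfected BALB/c mice (4–5 weeks, either sex; 15 per group) received RA alone, dissolved in PBS, at 25 mg/kg i.p. twice daily. Behavior was observed and compared with a PBS-injected control group.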

Data set [6] deals with Mus musculus. The experiment in a line: Antiinflammatory activity in Japanese encephalitis virus GP78 infected BALB/c mouse assessed as decrease in virus-induced TNFalpha levels at 25 mg/kg, ip twice daily after 8 to 9 days relative to control. In kind it is functional. The following applies: route intraperitoneal. Put shortly:
(§2)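 BALB/c mice (4–5 weeks, either sex; 15 per group) were dosed with RA in PBS at 25 mg/kg i.p. twice daily, from day 1 after infection until the first untreated infected mouse died. IL-12, TNF-α, IFN-γ, MCP-1 and IL-6 in brain tissue lysates were quantified with a mouse cytometric bead array. Statistics used one-way ANOVA with Bonferroni post hoc comparisons.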

The test system of data set [7] is Mus musculus. Briefly: Antiinflammatory activity in Japanese encephalitis virus GP78 infected BALB/c mouse assessed as decrease in virus-induced IL12 levels at 25 mg/kg, ip twice daily after 8 to 9 days relative to control. In kind it is functional. Conditions: route intraperitoneal. An outline of the steps: as §2
In data set [8] the test system is Japanese encephalitis virus. Briefly: Antiviral activity against Japanese encephalitis virus GP78 infected BALB/c mouse assessed as inhibition of viral proteins in mouse brain at 25 mg/kg, ip twice daily after 8 to 9 days by immunoblot. The data set is classed as functional, organism-based. More on the design: dose 25 mg/kg.
Data set [9] relates to Mus musculus. The experiment in a line: Antiinflammatory activity in Japanese encephalitis virus GP78 infected BALB/c mouse assessed as decrease in Cox2 levels at 25 mg/kg, ip twice daily after 8 to 9 days relative to control. More on the design: dose 25 mg/kg. In kind it is functional, organism-based. An outline of the steps:
as §1

For data set [10], the system named is Mus musculus. Briefly: Antiinflammatory activity in Japanese encephalitis virus GP78 infected BALB/c mouse assessed as decrease in phosphorylated NF-kappaB levels at 25 mg/kg, ip twice daily after 8 to 9 days relative to control. The data set is classed as functional, organism-based. More on the design: dose 25 mg/kg. An outline of the steps: as §1
The subject of data set [11] is Mus musculus. The experiment in a line: Antiinflammatory activity in Japanese encephalitis virus GP78 infected BALB/c mouse assessed as decrease in virus-induced IFN-gamma levels at 25 mg/kg, ip twice daily after 8 to 9 days relative to control. In kind it is functional. Conditions: route intraperitoneal. An outline of the steps:
as §2

The subject of data set [12] is Mus musculus. Briefly: Antiinflammatory activity in Japanese encephalitis virus GP78 infected BALB/c mouse assessed as decrease in virus-induced MCP1 levels at 25 mg/kg, ip twice daily after 8 to 9 days relative to control. Conditions: route intraperitoneal. The data set is classed as functional. Put shortly: as §2
In data set [13] the test system is Mus musculus. The experiment in a line: Antiinflammatory activity in Japanese encephalitis virus GP78 infected BALB/c mouse assessed as decrease in virus-induced IL6 levels at 25 mg/kg, ip twice daily after 8 to 9 days relative to control. The data set is classed as functional. Conditions: route intraperitoneal. Put shortly: as §2
Data set [14] relates to Japanese encephalitis virus. The experiment in a line: Antiviral activity against Japanese encephalitis virus GP78 infected BALB/c mouse assessed as reduction of activated microglia in mouse brain at 25 mg/kg, ip twice daily. In kind it is functional, organism-based. More on the design: dose 25 mg/kg. An outline of the steps:
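RA was given at 25 mg/kg i.p. twice daily to infected BALB/c mice. Mice were perfused with PBS containing 7 U/ml heparin, then with 2.5% paraformaldehyde. Cryostat brain sections were stained for Iba-1, and star-shaped activated microglia were counted.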

Data set [15] concerns BV-2. Briefly: Antiinflammatory activity in Japanese encephalitis virus GP78 infected mouse BV2 cells assessed as decrease in virus-induced MCP1 levels at 25 uM after 18 hrs by Western blot relative to control. In kind it is functional.
For data set [16], the system named is Japanese encephalitis virus. The experiment in a line: Antiviral activity against Japanese encephalitis virus GP78 infected BALB/c mouse assessed as inhibition of viral mRNA transcript in mouse brain at 25 mg/kg, ip twice daily after 8 to 9 days. In kind it is functional, organism-based. More on the design: dose 25 mg/kg.
In data set [17] the test system is BV-2. The experiment in a line: Antiinflammatory activity in Japanese encephalitis virus GP78 infected mouse BV2 cells assessed as decrease in virus-induced IFN-gamma levels at 25 uM after 18 hrs by Western blot relative to control. In kind it is functional.
The subject of data set [18] is Japanese encephalitis virus. Briefly: Antiviral activity against Japanese encephalitis virus GP78 infected BALB/c mouse assessed as reduction in mortality rate at 25 mg/kg, ip twice daily administered 1 day post viral-challenge. The data set is classed as functional. More on the design: scale not given: the % may be the effect or the level left. The following applies: route intraperitoneal. An outline of the steps: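 Survival was followed in infected BALB/c mice (4–5 weeks, either sex; 15 per group). Animals received RA in PBS at 25 mg/kg i.p. twice daily, from day 1 post-infection until the first untreated infected animal died. Symptoms (limb paralysis, tremor, piloerection, stiffening) were recorded alongside deaths.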

As for `O=C(/C=C/c1ccc(O)c(O)c1)O[C@H](Cc1ccc(O)c(O)c1)C(=O)O` [ROSMARINIC ACID], the “fold change (FC)” value in the data set on BV-2 [1] came to 14; in the data set on BV-2 [2], 13; with BV-2 [3] it was 12.5; in the data set with Mus musculus [6], 18; in the data set on Mus musculus [7], 5; with Mus musculus [11], 6. Also, the “fold change (FC)” value in the data set with Mus musculus [12] came to 100; in the data set on Mus musculus [13] it was 9; in the data set on BV-2 [15], 25; with BV-2 [17] it was 12. Also, the outcome (in the data set on Mus musculus [4]; in [8]; with Mus musculus [9]; with Mus musculus [10]; in [14]; in data set [16]) was Active. The values for the Activity result (in the data set on Mus musculus [5]; in data set [18]) were “Non-toxic” and 20%, respectively.

(Values after ChEMBL document CHEMBL1143410, “Antiviral and anti-inflammatory effects of rosmarinic acid in an experimental murine model of Japanese encephalitis” (Antimicrob Agents Chemother, 2007).)
